The source of these data is ChEMBL document CHEMBL3576816, “5'-Silylated 3'-1,2,3-triazolyl Thymidine Analogues as Inhibitors of West Nile Virus and Dengue Virus” (J Med Chem, 2015).

Data set [1] can be described thus: Cytotoxicity against BHK cells infected with West Nile virus replicon assessed as cell viability after 3 days by CellTiter 96 aqueous one solution cell proliferation assay. Format: cell-based, Mesocricetus auratus. As to conditions: hamster, 72 h. The procedure, abridged:
(§1)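 WNV replicon BHK cells, about 3 × 10^3/well, plated without antibiotic selection; next day compound in DMSO (10 μM final for screening, or eight serial dilutions), 3 days at 37°C, 5% CO2. Tetrazolium reagent, absorbance 450 nm, triplicate means versus DMSO wells; CC50 = 50% reduction in proliferation; CC50s mean ± SD of two experiments, top dose 200 μM.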

The nature of data set [2]: Cytotoxicity against BHK cells infected with Dengue virus replicon assessed as cell viability after 3 days by CellTiter 96 aqueous one solution cell proliferation assay. The class given is cell-based, Mesocricetus auratus. As to conditions: hamster, 72 h. The essentials:
(§2)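 DENV replicon BHK cells, 1.5 × 10^3/well, plated without antibiotic selection; next day compound in DMSO (10 μM final for screening, or eight serial dilutions), 3 days at 37°C, 5% CO2. Tetrazolium (MTS-type) reagent, absorbance 450 nm, triplicate means versus DMSO wells; CC50 = 50% reduction in proliferation; CC50s mean ± SD of two experiments, top dose 200 μM.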
(In general: In antiviral work, replicon cells carry a viral genome segment that copies itself.)

The test system of data set [3] is West Nile virus. Briefly: Antiviral activity against West Nile virus infected in BHK-WII RepRen1B cells assessed as inhibition of viral replication after 3 days by luciferase reporter gene assay. Format: functional, organism-based. As to conditions: 72 h. Background: In a reporter assay the amount or activity of a reporter protein is the signal.
The test system of another data set is dengue virus type 3. Briefly: Displacement of [3H]-SAM from biotinylated Dengue virus 3 methyltransferase expressed in Escherichia coli at 20 uM preincubated for 20 mins followed by [3H]-SAM addition measured after 15 mins by scintillation counting analysis. The essentials: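 Biotinylated refolded E. coli-expressed DENV3 MTase (580 nM) with SPA beads (1.5 mg/mL) and 20 μM competitor (compound, SAM or sinefungin) in Tris pH 7.5 buffer with NaCl, KCl, MgCl2, MnCl2, CHAPS, 20 min at 23°C; 3H-SAM (425 nM) added, 15 min at 23°C, centrifuged, scintillation proximity counting.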

The test system of data set [4] is Dengue virus. In words: Antiviral activity against Dengue virus infected in BHK pD2-hRucPac-2ATG cells assessed as inhibition of viral replication after 3 days by luciferase reporter gene assay. As to conditions: 72 h. Format: functional, organism-based. The procedure, abridged: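 BHK DENV subgenomic replicon line carrying Renilla luciferase, kept on 3 μg/mL puromycin; 1.5 × 10^3 cells/well plated without selection, compounds in DMSO added next day to triplicate wells, at 10 μM final for screening or eight serial dilutions. Live-cell Renilla substrate after 3 days, luminescence versus DMSO wells; EC50 = 50% luciferase reduction; MPA 1 μM control.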

The subject of data set [5] is unidentified influenza virus. In words: Antiviral activity against Influenzae virus. Format: functional, organism-based.
For data set [6], the target named is Human immunodeficiency virus type 1 reverse transcriptase (Human immunodeficiency virus 1) (UniProt Q72547). Briefly: Inhibition of HIV1 reverse transcriptase.
In data set [7] the test system is West Nile virus. In words: Antiviral activity against West Nile virus infected in BHK-WII RepRen1B cells assessed as inhibition of viral replication at 10 uM after 3 days by luciferase reporter gene assay relative to control. The class given is functional. As to conditions: 72 h. The procedure, abridged:
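Compound (DMSO, 10 μM final) added next day in triplicate; lycorine 1 μM served as control inhibitor. Three days on, live-cell Renilla substrate (1:1000 in phenol-red-free DME, 10% FBS) replaced medium. Luminescence measured; triplicate means compared with DMSO-alone wells.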

For a further data set, the system named is Hepatitis C virus. In words: Antiviral activity against HCV. As to conditions: Hepacivirus hominis. Format: functional, organism-based.
A short description of data set [8]: Cytotoxicity against BHK cells infected with Dengue virus replicon assessed as cell viability at 10 uM after 3 days by CellTiter 96 aqueous one solution cell proliferation assay relative to control. Format: cell-based, Mesocricetus auratus. As to conditions: hamster, bhk, 72 h, 10 µM. The procedure, abridged: as §2
The test system of data set [9] is Human immunodeficiency virus 1. Briefly: Antiviral activity against HIV1. Format: functional, organism-based.
Data set [10] can be described thus: Cytotoxicity against BHK cells infected with West Nile virus replicon assessed as cell viability at 10 uM after 3 days by CellTiter 96 aqueous one solution cell proliferation assay relative to control. The class given is cell-based, Mesocricetus auratus. As to conditions: hamster, bhk, 72 h, 10 µM. The essentials: as §1
The subject of data set [11] is Dengue virus. Briefly: Antiviral activity against Dengue virus infected in BHK pD2-hRucPac-2ATG cells assessed as inhibition of viral replication at 10 uM after 3 days by luciferase reporter gene assay relative to control. Format: functional. As to conditions: 72 h. The procedure, abridged: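 Renilla luciferase-bearing DENV subgenomic replicon BHK cells, kept on 3 μg/mL puromycin, seeded at 1.5 × 10^3/well without selection. Next day, 10 μM final compound in DMSO added to triplicate wells; MPA 1 μM as control inhibitor. After 3 days, medium swapped for live-cell Renilla substrate (1:1000, phenol-red-free DME, 10% FBS). Luminescence read; triplicate mean compared with DMSO-only wells.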

The next data set has as its system Human betaherpesvirus 5. Briefly: Antiviral activity against Human cytomegalovirus. Format: functional, organism-based.

pEC50: −log10 of the molar value. Activity calls are given as the source filed them. No cut-off for these calls is given here.

In general, CC50 refers to the concentration at which the toxic effect on the cells reaches its halfway point. As usually defined, the pEC50 is −log10 of the EC50, conventionally taken in molar units. What is called inhibition is the drop in the measured response relative to a control, in per cent. As to `Cc1cn([C@H]2C[C@H](NS(=O)(=O)c3ccc4ccccc4c3)[C@@H](CO[Si](C)(C)C(C)(C)C)O2)c(=O)[nH]c1=O`, the 50% cytotoxic concentration (CC50) in data set [1] was 12 µM; in data set [2], 14 µM. The pEC50 in the data set on West Nile virus [3] was 5.08; in the data set with Dengue virus [4], 5.13. Further, the inhibition entry in the data set on dengue virus type 3 is “Active”.

Take `Cc1cn([C@H]2C[C@H](NC(=O)Nc3cccc4ccccc34)[C@@H](CO[Si](C)(C)C(C)(C)C)O2)c(=O)[nH]c1=O`: the cytotoxic concentration (CC50) in [2] turned out to be 23 µM. Also, in the data set on dengue virus type 3, the inhibition entry was “Active”. Besides, in the data set with Dengue virus [4], the negative-log EC50 (pEC50) was 4.96.

Consider `Cc1cn([C@H]2C[C@H](NC(=O)NC34CC5CC(CC(C5)C3)C4)[C@@H](CO[Si](C)(C)C(C)(C)C)O2)c(=O)[nH]c1=O`, for which, in data set [1], the CC50 is 16 µM. In addition, the pEC50 in the data set with West Nile virus [3] is 5.00. The inhibition result with dengue virus type 3 is “Active”.

As for `Cc1cn([C@H]2C[C@H](NC(=O)C(c3ccccc3)(c3ccccc3)c3ccccc3)[C@@H](CO[Si](C)(C)C(C)(C)C)O2)c(=O)[nH]c1=O`, the result (in data set [5]; in the data set on Hepatitis C virus; in data set [9]; with Human betaherpesvirus 5) was inactive. The CC50 in data set [1] is 15 µM. For the same compound, the inhibition entry in data set [6] is “inactive”. Moreover, the inhibition at 10 µM with West Nile virus [7] amounted to 54%; with Dengue virus [11], 28%. Also, the pEC50 in the data set with West Nile virus [3] was 5.00. Besides, the inhibition result in the data set with dengue virus type 3 was “Active”. Besides, the Activity in data set [8] and in data set [10] was 100% each time.

As to `Cc1cn([C@H]2C[C@H](n3nncc3-c3ccccc3)[C@@H](CO[Si](C)(C)C(C)(C)C)O2)c(=O)[nH]c1=O`, the outcome (in [5]; in the data set with Hepatitis C virus; in [9]; with Human betaherpesvirus 5) was inactive. Further, the results for the 50% cytotoxic concentration (CC50) in data set [1] and in data set [2] were 32 µM and 31 µM, respectively. Besides, the inhibition entry in data set [6] is “inactive”. Moreover, the inhibition at 10 µM was found to be 93% with West Nile virus [7] and 51% with Dengue virus [11]. Moreover, the pEC50 in the data set on West Nile virus [3] is 5.08; with Dengue virus [4] it was 4.85. In addition, the inhibition entry in the data set with dengue virus type 3 was “Active”. Also, the Activity in data set [8] came out at 93%; in [10], 99%.

For the compound `Cc1cn([C@H]2C[C@H](n3nncc3C3CCCCC3)[C@@H](CO[Si](C)(C)C(C)(C)C)O2)c(=O)[nH]c1=O`, the outcome (in [5]; in the data set on Hepatitis C virus; in data set [9]; in the data set with Human betaherpesvirus 5) was inactive. Further, the 50% cytotoxic concentration (CC50) in data set [1] is 24 µM; in data set [2] it was 22 µM. The inhibition result in data set [6] was “inactive”. Further, the figures for the inhibition at 10 µM in the data set on West Nile virus [7] and with Dengue virus [11] were 85% and 75%, respectively. The pEC50 in the data set on West Nile virus [3] is 5.15; with Dengue virus [4], 5.12. In addition, the inhibition result with dengue virus type 3 was “Active”. The Activity in [8] was determined as 93%; in data set [10], 100%.

On to `C[S+](CC[C@H](N)C(=O)[O-])C[C@H]1O[C@@H](n2cnc3c(N)ncnc32)[C@H](O)[C@@H]1O` (stereo partly specified), for which the inhibition result in the data set with dengue virus type 3 was “Active”.

For the compound `Cc1cn([C@H]2C[C@H](N3C(=O)CSC3c3c4ccccc4cc4ccccc34)[C@@H](CO[Si](C)(C)C(C)(C)C)O2)c(=O)[nH]c1=O` (mixture of isomers), the outcome (in data set [5]; in the data set on Hepatitis C virus; in [9]; with Human betaherpesvirus 5) was inactive. In addition, in data set [1], the CC50 came to 27 µM. Further, the inhibition result in data set [6] was “inactive”. The inhibition at 10 µM in the data set with West Nile virus [7] is 85%; in the data set with Dengue virus [11], 46%. Also, the negative logarithm of the EC50 (pEC50) in the data set with West Nile virus [3] is 5.05. The inhibition entry in the data set on dengue virus type 3 is “Active”. The Activity came to 97% in data set [8] and 90% in [10].

With `Cc1cn([C@H]2C[C@H](NC(=O)c3cccc4ccccc34)[C@@H](CO[Si](C)(C)C(C)(C)C)O2)c(=O)[nH]c1=O`, the result (in data set [5]; in the data set on Hepatitis C virus; in data set [9]; in the data set with Human betaherpesvirus 5) was inactive. Moreover, in data set [1], the cytotoxic concentration (CC50) is more than 200 µM. For the same compound, in data set [6], the inhibition result is “inactive”. For the same compound, the inhibition at 10 µM with West Nile virus [7] was found to be 37%; with Dengue virus [11] it was 11%. Further, the negative logarithm of the EC50 (pEC50) in the data set with West Nile virus [3] was 4.48. Further, in the data set on dengue virus type 3, the inhibition entry is “Active”. Besides, the Activity in data set [8] is on record as 99%; in [10], 94%.

For `COc1ccc2cc(-c3cnnn3[C@H]3C[C@H](n4cc(C)c(=O)[nH]c4=O)O[C@@H]3CO[Si](C)(C)C(C)(C)C)ccc2c1`, the result (in data set [5]; in the data set with Hepatitis C virus; in data set [9]; with Human betaherpesvirus 5) was inactive. Further, the values for the 50% cytotoxic concentration (CC50) in [1] and in data set [2] were 13 µM and 7.9 µM, respectively. Also, the inhibition result in data set [6] was “inactive”. Further, the inhibition at 10 µM turned out to be 97% with West Nile virus [7] and 85% in the data set with Dengue virus [11]. Also, the pEC50 with West Nile virus [3] is 5.54; in the data set with Dengue virus [4], 5.14. Also, the inhibition entry with dengue virus type 3 is “Active”. Moreover, the Activity is on record as 86% in data set [8] and 100% in data set [10].

Take `Nc1ncnc2c1ncn2[C@@H]1O[C@H](C[C@@H](N)CC[C@H](N)C(=O)O)[C@@H](O)[C@H]1O`: the inhibition result in the data set on dengue virus type 3 was “Active”.

As for `Cc1cn([C@H]2C[C@H](N3C(=O)CSC3c3ccc4[nH]ccc4c3)[C@@H](CO[Si](C)(C)C(C)(C)C)O2)c(=O)[nH]c1=O` (mixture of isomers), the result (in [5]; with Hepatitis C virus; in [9]; with Human betaherpesvirus 5) was inactive. In [1], the CC50 worked out at 15 µM. Also, the inhibition result in data set [6] was “inactive”. Moreover, the inhibition at 10 µM in the data set with West Nile virus [7] was found to be 92%; in the data set on Dengue virus [11], 49%. The negative logarithm of the EC50 (pEC50) in the data set with West Nile virus [3] was 5.47. For the same compound, the inhibition result in the data set with dengue virus type 3 is “Active”. For the same compound, the Activity in data set [8] and in data set [10] was 99% throughout.

Consider `Cc1cn([C@H]2C[C@H](n3nncc3-c3ccc(-c4ccccc4)cc3)[C@@H](CO[Si](C)(C)C(C)(C)C)O2)c(=O)[nH]c1=O`, for which the outcome (in data set [5]; in the data set with Hepatitis C virus; in data set [9]; in the data set with Human betaherpesvirus 5) was inactive. Also, the inhibition entry in data set [6] was “inactive”. Further, the inhibition at 10 µM in the data set on West Nile virus [7] stood at 100%; in the data set on Dengue virus [11], 99%. Moreover, the Activity is 47% in data set [8] and 10% in data set [10].

Turning to `Cc1cn([C@H]2C[C@H](NC(=O)c3c4ccccc4cc4ccccc34)[C@@H](CO[Si](C)(C)C(C)(C)C)O2)c(=O)[nH]c1=O`, the result (in data set [5]; in the data set on Hepatitis C virus; in data set [9]; in the data set with Human betaherpesvirus 5) was inactive. For the same compound, in [6], the inhibition result was “inactive”. The inhibition at 10 µM worked out at 0% in the data set with West Nile virus [7] and 7.6% in the data set on Dengue virus [11]. In addition, the figures for the Activity in data set [8] and in data set [10] were 98% and 100%, respectively.
